Here are results for 73 sequences from the array DNA melting data of Ke et al. (doi:10.1101/2024.01.08.574731).

Data set [1] is described as follows: folding enthalpy; higher = less favourable; fluorescence melt of hairpins on a sequencing array, two-state fit. The conditions noted are these: sodium 0.088 M. In short, it runs like this:
(§1)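 With Cy3 and quencher oligos annealed, library hairpins on a sequenced MiSeq flow cell were imaged for Cy3 fluorescence in 50 mM Na-HEPES pH 8.0, 25 mM NaCl, in 2.5 °C steps up to 60 °C. Melting temperature and folding enthalpy were derived from bootstrapped two-state fits of signals normalised to pre-quench Cy3 and to control constructs. Four replicates were combined by inverse variance, with fitted temperatures raised by 9.35 °C to match UV melts.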

Data set [2] can be described thus: melting temperature; fluorescence melt of hairpins on a sequencing array, two-state fit, raised by 9.35 °C to match UV melts. To be noted: sodium 0.088 M. In short, it runs like this: as §1

As to GCCACGGCGAAAGCCGGC (((..(((....)))))), in data set [1], the folding enthalpy is -7.83 kcal/mol. Moreover, the Tm in data set [2] came to 49.1 °C.
The corresponding values for GCCACGGGAAACCACGGC (((..((....))..))) are -34.4 kcal/mol and 46.5 °C.
For the sequence GCCACGGGAAACCATGGC ((((.((....)).)))), in data set [1], the folding enthalpy is -47.8 kcal/mol. Further, the Tm in data set [2] came out at 48.6 °C.
The corresponding values for GCCACGGGAAACCGCAGC ((..(((....)))..)) are -17.4 kcal/mol and 34.1 °C.
The corresponding values for GCCACTGGAAACAGCAGC ((..(((....)))..)) are -11.8 kcal/mol and 25.5 °C.
As for GCCACTGGAAACAGCGGC (((.(((....))).))), the folding enthalpy in data set [1] was -42.6 kcal/mol. In data set [2], the Tm is 52.9 °C.
In the case of GCCAGAGGAAACTCTGGC (((((((....))))))), the folding enthalpy in data set [1] is -44.8 kcal/mol. The Tm in data set [2] turned out to be 69.1 °C.
The corresponding values for GCCAGCGAAAGCTATGGC ((((((....)))..))) are -21.4 kcal/mol and 55.3 °C.
The corresponding values for GCCAGCGAAAGCTGAGGC ((((((....)))..))) are -15.5 kcal/mol and 53.5 °C.
Take GCCAGCGGAAACACTGGC (((((.(....).))))): the folding enthalpy in data set [1] is -39.2 kcal/mol. Further, the Tm in data set [2] came to 52.8 °C.
The corresponding values for GCCAGGCGAAAGCATAGC ((.(.((....)).).)) are -11.1 kcal/mol and 37.8 °C.
The corresponding values for GCCAGGCGAAAGCCGCGC ((..(((....)))..)) are -18 kcal/mol and 58.4 °C.
The corresponding values for GCCAGGCGAAAGCGCGGC (((..((....))..))) are -18.6 kcal/mol and 59.6 °C.
For GCCAGGCGAAAGCGTAGC ((.(.((....)).).)), the folding enthalpy in data set [1] was -7.64 kcal/mol. Moreover, in data set [2], the Tm came to 38.9 °C.
The corresponding values for GCCAGGCGAAAGCGTTGC ((.(.((....)).).)) are -16.6 kcal/mol and 34.2 °C.
The corresponding values for GCCAGGCGAAAGCTAGGC (((..((....))..))) are -27.9 kcal/mol and 61.3 °C.
Turning to GCCAGGCGAAAGCTCGGC (((..((....))..))), the folding enthalpy in data set [1] was -38.4 kcal/mol. Moreover, the Tm in data set [2] was found to be 59.8 °C.
The corresponding values for GCCAGGCGAAAGCTTAGC ((.(.((....)).).)) are -10.9 kcal/mol and 32.3 °C.
The corresponding values for GCCAGGGGAAACCCCGAC (.(.(((....))).).) are -9.47 kcal/mol and 32.6 °C.
As for GCCAGGGGAAACCCCGGC (((.(((....))).))), the folding enthalpy in data set [1] was -38.6 kcal/mol. In data set [2], the Tm stood at 59.8 °C.
As for GCCAGGGGAAACCCTAGC ((.((((....)))).)), the folding enthalpy in data set [1] is -22.8 kcal/mol. Besides, the Tm in data set [2] was determined as 41 °C.
With GCCAGTCGAAAGACGGGC (((.(((....))).))), the folding enthalpy in data set [1] is -35 kcal/mol. For the same sequence, the Tm in data set [2] amounted to 68.6 °C.
The corresponding values for GCCAGTGGAAACACCAGC ((..(((....)))..)) are -13.9 kcal/mol and 33.1 °C.
Regarding GCCAGTGGAAACACCGGC (((.(((....))).))), in data set [1], the folding enthalpy was -37.1 kcal/mol. In data set [2], the Tm stood at 49.6 °C.
The corresponding values for GCCAGTGGAAACATTGGC ((((.((....)).)))) are -37 kcal/mol and 50.8 °C.
The corresponding values for GCCAGTGGAAACGCTGGC (((((.(....).))))) are -41.8 kcal/mol and 61 °C.
The corresponding values for GCCAGTGGAAACGTTGGC ((((..(....)..)))) are -24.4 kcal/mol and 48.2 °C.
Turning to GCCATACGAAAGTAGGC (((.(((....)))))), the folding enthalpy in data set [1] is -28.4 kcal/mol. In addition, the Tm in data set [2] was 52.6 °C.
The corresponding values for GCCATCACGAAAGTGGGC (((..(((....)))))) are -19.4 kcal/mol and 47.2 °C.
The corresponding values for GCCATCGAAAGATAAGGC ((((((....)))..))) are -23.5 kcal/mol and 44.8 °C.
For GCCATCGAAAGATAGGGC ((((((....)))..))), the folding enthalpy in data set [1] is -27.4 kcal/mol. Further, in data set [2], the Tm amounted to 44.6 °C.
The corresponding values for GCCATCGAAAGATGCGGC ((((((....)))..))) are -16.6 kcal/mol and 49.2 °C.
As to GCCATCGAAAGATTGGC ((((((....))).))), the folding enthalpy in data set [1] is -30.3 kcal/mol. Besides, in data set [2], the Tm came to 50.7 °C.
With GCCATCGAAAGATTTGGC ((((((....)))..))), the folding enthalpy in data set [1] was -24.1 kcal/mol. For the same sequence, the Tm in data set [2] stood at 41.3 °C.
The corresponding values for GCCATGCGAAAGCCTCGC ((.(.((....)).).)) are -6.86 kcal/mol and 34 °C.
Turning to GCCATGCGAAAGCGCGGC (((..((....))..))), the folding enthalpy in data set [1] was -20 kcal/mol. Moreover, the Tm in data set [2] worked out at 59.2 °C.
The corresponding values for GCCATGCGAAAGCGTAGC ((.(.((....)).).)) are -11.2 kcal/mol and 37 °C.
The corresponding values for GCCATGCGAAAGCGTTGC ((.(.((....)).).)) are -18.1 kcal/mol and 43.6 °C.
For the sequence GCCATGTCGAAAGACGGC (((..(((....)))))), the folding enthalpy in data set [1] is -20.1 kcal/mol. In data set [2], the Tm was 51.5 °C.
The corresponding values for GCCATTCGAAAGAAGGC (((.(((....)))))) are -25.6 kcal/mol and 48.1 °C.
The corresponding values for GCCATTCGAAAGAAGGGC (((.(((....))).))) are -41 kcal/mol and 59.4 °C.
The corresponding values for GCCATTGGAAACAGTGGC ((((.((....)).)))) are -45.3 kcal/mol and 50.7 °C.
On to GCCCACACGAAAGTGGGC (((..(((....)))))), for which, in data set [1], the folding enthalpy was -26.4 kcal/mol. Further, in data set [2], the Tm stood at 68 °C.
Turning to GCCCACCGAAAGGTCGGC (((.(((....))).))), the folding enthalpy in data set [1] was -40.4 kcal/mol. For the same sequence, the Tm in data set [2] came out at 53.5 °C.
For the sequence GCCCACCGAAAGGTTGGC (((.(((....))).))), in data set [1], the folding enthalpy was -42.5 kcal/mol. For the same sequence, the Tm in data set [2] came out at 55.3 °C.
Consider GCCCACGAAAGTGCCGGC ((((((....)))..))), for which, in data set [1], the folding enthalpy is -16.1 kcal/mol. Further, in data set [2], the Tm was 46.6 °C.
For GCCCACGAAAGTGCGGC ((((((....))).))), the folding enthalpy in data set [1] was -29.5 kcal/mol. Also, the Tm in data set [2] is 63.3 °C.
As to GCCCACGAAAGTGGAGGC ((((((....)))..))), in data set [1], the folding enthalpy was -15.5 kcal/mol. The Tm in data set [2] came out at 52.5 °C.
GCCCACGCGAAAGCGGGC (((..(((....)))))): in data set [1], the folding enthalpy is -11.9 kcal/mol. Also, the Tm in data set [2] came out at 61.8 °C.
The corresponding values for GCCCACGGAAACGCAGGC (((..((....))..))) are -17.8 kcal/mol and 39.6 °C.
The corresponding values for GCCCACGGAAACGCGAGC ((.(.((....)).).)) are -14.7 kcal/mol and 28 °C.
The corresponding values for GCCCACGGAAACGTAGGC (((.(((....))).))) are -30.6 kcal/mol and 48.4 °C.
For the sequence GCCCAGCGAAAGCAGAGC ((.(.((....)).).)), the folding enthalpy in data set [1] was -10.9 kcal/mol. Besides, the Tm in data set [2] was found to be 41.2 °C.
On to GCCCAGCGAAAGCCGCGC ((.(.((....)).).)), for which, in data set [1], the folding enthalpy is -10.1 kcal/mol. Also, in data set [2], the Tm was determined as 45.7 °C.
For the sequence GCCCAGCGAAAGCGGCGC ((.(.((....)).).)), in data set [1], the folding enthalpy is -17 kcal/mol. In data set [2], the Tm was 64.5 °C.
Turning to GCCCAGGGAAACCCAGGC (((..((....))..))), the folding enthalpy in data set [1] is -25.6 kcal/mol. Further, the Tm in data set [2] worked out at 44.4 °C.
For GCCCAGGGAAACCCGAGC ((.(.((....)).).)), in data set [1], the folding enthalpy was -6.87 kcal/mol. The Tm in data set [2] was found to be 28.3 °C.
As for GCCCAGGGAAACCCGGAC (.((.((....)).)).), the folding enthalpy in data set [1] was -4.63 kcal/mol. Moreover, the Tm in data set [2] turned out to be 28.6 °C.
The corresponding values for GCCCATCGAAAGATTGGC (((.(((....))).))) are -27.3 kcal/mol and 47.8 °C.
The corresponding values for GCCCATGCGAAAGCAGGC (((..(((....)))))) are -13.8 kcal/mol and 50.8 °C.
Consider GCCCATTCGAAAGAAGGC (((..(((....)))))), for which the folding enthalpy in data set [1] is -15.8 kcal/mol. The Tm in data set [2] came to 33 °C.
Consider GCCCCACGAAAGTGGGC (((.(((....)))))), for which, in data set [1], the folding enthalpy was -10.9 kcal/mol. Moreover, the Tm in data set [2] turned out to be 65.5 °C.
GCCCCAGGAAACCGAGGC (((.(.(....).).))): the folding enthalpy in data set [1] was -16.3 kcal/mol. The Tm in data set [2] stood at 32.6 °C.
The corresponding values for GCCCCAGGAAACTGGGAC (.(((((....))))).) are -15.6 kcal/mol and 46.1 °C.
The corresponding values for GCCCCATCGAAAGATGGC (((..(((....)))))) are -7.75 kcal/mol and 37.9 °C.
The corresponding values for GCCCCCGAAAGGGCTGGC ((((((....)))..))) are -16.2 kcal/mol and 61.8 °C.
Take GCCCCCGAAAGGGTAGGC ((((((....)))..))): the folding enthalpy in data set [1] was -23.3 kcal/mol. In addition, in data set [2], the Tm turned out to be 55.9 °C.
The corresponding values for GCCCCCGAAAGGGTGGGC ((((((....)))..))) are -27.8 kcal/mol and 63.2 °C.
The corresponding values for GCCCCCGCGAAAGCGGGC (((..(((....)))))) are -4.3 kcal/mol and 34.8 °C.
The corresponding values for GCCCCGCGAAAGCACGGC (((..((....))..))) are -18.3 kcal/mol and 41.6 °C.
For GCCCCGCGAAAGCCGAGC ((.(.((....)).).)), in data set [1], the folding enthalpy was -11.3 kcal/mol. Also, the Tm in data set [2] amounted to 32.1 °C.
As for GCCCCGCGAAAGCCGTGC ((.(.((....)).).)), the folding enthalpy in data set [1] was -15.5 kcal/mol. Besides, the Tm in data set [2] worked out at 27.7 °C.
As for GCCCCGCGAAAGCGCAGC ((..(((....)))..)), in data set [1], the folding enthalpy was -7.42 kcal/mol. Moreover, in data set [2], the Tm came out at 40.3 °C.
